As usually defined, the pIC50 is −log10 of the IC50, conventionally taken in molar units.

Each structure is given as a SMILES string. pIC50: −log10 of the molar value. Activity calls are given as the source filed them. No cut-off for these calls is given here.

The results in this text go back to ChEMBL document CHEMBL1156109, “Synthesis and antioxidant properties of dendritic polyphenols” (Bioorg Med Chem Lett, 2009).

Test [1] in a line: Antioxidant activity assessed as inhibition of AAPH-induced lipid peroxidation in human plasma LDL after 18 hrs by gel electrophoresis. The class given is functional, cell-free. Put shortly: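 LDL oxidized with 10 mM AAPH for 18 h at 37 °C, with or without antioxidant. Azo initiator used instead of Cu2+ so that metal pro-oxidant effects are avoided. Read-out is anodic migration on agarose gel, with AAPH-oxidized LDL set as 100% migration.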

Test [2] has as its system Radical scavenging activity. Nature of the test: Antioxidant activity assessed as DPPH free radical scavenging activity within 10 mins. Format: functional. For orientation: Loss of DPPH colour is used to gauge radical scavenging.
Test [3] in a line: Antioxidant activity against linoleic acid assessed as inhibition of beta-carotene bleaching at 12 uM after 180 mins. Format: functional. Further details: scale not given: the % may be the effect or the level left. Put shortly: (§1)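 Linoleic acid/β-carotene emulsion held at 50 °C for 180 min with antioxidant across a range of concentrations. Bleaching of β-carotene followed as A470. % A470 = (sample A470 at 180 min / at 0 min ×100) minus the same ratio for a no-antioxidant control.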

A short description of test [4]: Prooxidant effect on Cu2+-induced pBR322 DNA damage at 0.35 to 45 uM after 1 hr. The class given is functional. Put shortly: (§2)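 Pro-oxidant test: pBR322 plasmid incubated with 10 μM Cu2+ at 37 °C for 1 h with compound at final 0.35–45 μM. DNA damage judged by agarose gel electrophoresis.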
Test [5] deals with Radical scavenging activity. The experiment in a line: Antioxidant activity assessed as DPPH free radical scavenging activity within 1 mins. Format: functional.
Test [6] in a line: Antioxidant activity assessed as protection against AAPH-induced pBR322 plasmid DNA strand open circular form at 0.35 to 45 uM after 4 hrs by agarose gel electrophoresis. The class given is functional. In outline:
(§3)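 pBR322 plasmid DNA incubated with AAPH (final 10 mM) at 37 °C for 4 h, with or without antioxidant at final 0.35–45 μM. Agarose electrophoresis then compares supercoiled and open circular band intensities with a no-AAPH control.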

Test [7] can be described thus: Antioxidant activity against linoleic acid assessed as inhibition of beta-carotene bleaching after 180 mins. Format: functional. In outline: as §1
Test [8] in a line: Prooxidant effect on Cu2+-induced pBR322 DNA damage at 25 to 45 uM after 1 hr. Format: functional. Conditions: 23 and 45 uM; in the assay text read “23 and 45 uM” for “25 to 45 uM”. Put shortly: as §2
Test [9] is described as follows: Antioxidant activity assessed as protection against AAPH-induced pBR322 plasmid DNA strand open circular form at >= 45 uM after 4 hrs by agarose gel electrophoresis. Format: functional. In outline:
as §3

Test [10] can be described thus: Antioxidant activity assessed as protection against AAPH-induced pBR322 plasmid DNA strand open circular form at <5 uM after 4 hrs by agarose gel electrophoresis. Format: functional. In outline:
(§4)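 pBR 322 plasmid DNA incubated with AAPH (10 mM final) at 37 °C for 4 h, with or without antioxidant (0.35-45 μM final). Samples then run on agarose electrophoresis. Protection was judged from the supercoiled (S) band intensity against a control without AAPH. AAPH converts the DNA to the open circular (O) form.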

Test [11] in a line: Prooxidant effect on Cu2+-induced pBR322 DNA damage at 3 to 45 uM after 1 hr. The class given is functional.
Test [12] can be described thus: Antioxidant activity assessed as protection against AAPH-induced pBR322 plasmid DNA strand open circular form at 5 uM after 4 hrs by agarose electrophoresis. Format: functional. Put shortly:
as §4

Test [13] is described as follows: Antioxidant activity assessed as protection against AAPH-induced pBR322 plasmid DNA strand open circular form at 11 to 45 uM after 4 hrs by agarose gel electrophoresis. Format: functional. Put shortly:
as §4

Regarding `COc1cc(C=O)ccc1O` [VANILLIN], the outcome in [1] and in [4] was inactive. In addition, the pIC50 in test [2] was less than 4.00. In addition, the Activity in [3] was less than 5%.

As to `Cc1c(C)c2c(c(C)c1O)CCC(C)(C(=O)O)O2` (centres undefined) [TROLOX], in [5], the pIC50 was 4.56. Besides, the result in test [6] was inactive. Further, the result in test [4] was Active.

With `COc1cc(CN(Cc2ccc(CN(Cc3ccc(O)c(OC)c3)Cc3ccc(O)c(OC)c3)cc2)Cc2ccc(O)c(OC)c2)ccc1O`, the result in [7], in test [8] and in [9] was Active. Also, the Activity result in [1] was “Dose-dependent effect”.

Regarding `O=c1c(O)c(-c2ccc(O)c(O)c2)oc2cc(O)cc(O)c12`, the result in test [10] and in test [12] was inactive. Besides, the outcome in [11] and in test [13] was Active.

Take `NCc1ccc(CN)cc1`: in test [3], the Activity stood at 16%.

Take `COc1cc(CN(Cc2ccc(CN(Cc3cc(I)c(O)c(OC)c3)Cc3cc(I)c(O)c(OC)c3)cc2)Cc2cc(I)c(O)c(OC)c2)cc(I)c1O`: in test [7], the result was Active. In [6], the outcome was inactive. Besides, in test [1], the Activity result was “Dose-dependent effect”.

Take `COc1cc(CN(Cc2ccc(CN(Cc3cc(OC)c(O)c(OC)c3)Cc3cc(OC)c(O)c(OC)c3)cc2)Cc2cc(OC)c(O)c(OC)c2)cc(OC)c1O`: the outcome in test [7], in test [11], in [12] and in test [13] was Active. The Activity entry in test [1] was “Dose-dependent effect”. The outcome in test [10] was inactive.

Consider `COc1cc(C=O)cc(OC)c1O` [SYRINGALDEHYDE], for which the outcome in test [1] and in [4] was inactive. The pIC50 in test [2] is less than 4.00. Moreover, the Activity in test [3] was 12%.
